The values that follow come from ChEMBL document CHEMBL1159310, “Indole and beta-carboline alkaloids from Geissospermum sericeum” (J Nat Prod, 2002).

SMILES strings stand for the structures.

One assay relates to KB. In words: Cytotoxicity against human KB cells after 48 hrs by MTT assay. The assay is classed as cell-based. The essentials:
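Human KB cells (0.5 × 10^6 viable cells/mL in RPMI 1640 with 20% FCS) added to compound diluted in RPMI 1640 from […] DMSO stocks; 48 h at 37 °C. MTT (5 mg/mL) added for 15 min, supernatant discarded, cells solubilised in DMSO plus Sørensen's glycine buffer pH 10.5; OD read at 570 nm; IC50 by curve fitting.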

The subject of assay [1] is Plasmodium falciparum. Put plainly: Antiplasmodial activity against chloroquine-resistant Plasmodium falciparum K1. The assay is classed as functional, organism-based.
Assay [2] relates to Plasmodium falciparum. In words: Antiplasmodial activity against chloroquine-sensitive Plasmodium falciparum T9-96. The assay is classed as functional, organism-based.
The test system of assay [3] is Plasmodium falciparum. Put plainly: Selectivity for Plasmodium falciparum K1 to Plasmodium falciparum T9-96 as IC50 ratio. The assay is classed as functional.

A word on the IC50: it is the midpoint of a concentration-inhibition curve. In the case of `CC[C@@H]1CN2CC[C@@]34C(=Nc5ccccc53)[C@@H](CO)[C@H]1C[C@H]24`, the IC50 in the assay with KB is over 40 µM; in the assay with Plasmodium falciparum [1], 27.3 µM; in the assay on Plasmodium falciparum [2] it was 35.4 µM.

For the molecule `CC[C@@H]1C[N+]2([O-])CC[C@]34c5ccccc5N[C@H]3[C@@H](CO)[C@H]1C[C@@H]42` (some centres undefined), the IC50 with KB, in the assay with Plasmodium falciparum [1] and in the assay with Plasmodium falciparum [2] was over 40 µM in each case.

In the assay on KB, `CCN(CC)CCCC(C)Nc1ccnc2cc(Cl)ccc12` (centres undefined) [CHLOROQUINE] displayed an IC50 of 20.4 µM.

On to `CCc1ccc2c3[nH]c4ccccc4c3cc[n+]2c1.[Cl-]` [FLAVOPEREIRINE], for which the “Ratio IC50” value with Plasmodium falciparum [3] is 6.3. For the same molecule, the values for the IC50 with KB, with Plasmodium falciparum [1] and with Plasmodium falciparum [2] were 10.7 µM, 11.5 µM and 1.83 µM, respectively.

With `CC[C@@H]1CN2CC[C@]34c5ccccc5N[C@H]3[C@@H](CO)[C@H]1C[C@H]24` [GEISSOSCHIZOLINE], the IC50 in the assay on KB, with Plasmodium falciparum [1] and in the assay on Plasmodium falciparum [2] was over 40 µM in each case.
